Like-named read-outs stand apart in the source and are kept apart here.
How the values were obtained:
[1] = tested on: SCC-9 cells (human tongue oral squamous cell carcinoma); experiment: MTT cell viability assay in SCC-9 cells; type: cell-based; conditions: for IC50: read-out: IC50 SSC9 oral squamous cell carcinoma; for Selectivity index (S.I.): IC50 in NIH3T3 / IC50 in SCC-9
Method in brief: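 SCC-9 tongue OSCC cells from ATCC, grown in 1:1 DMEM/F12 with 10% FBS and 400 ng/mL hydrocortisone, 37 °C, 5% CO2. Plated at 5 × 10³ cells/well in triplicate, 48 h with graded test compound doses against matched DMSO (100% viability). MTT for 4 h, formazan in methanol/DMSO 1:1, absorbance 560 nm minus 670 nm. S.I. = IC50 NIH3T3 / IC50 SCC-9.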

[2] = tested on: NIH3T3 mouse fibroblast cells; experiment: MTT cell viability assay in NIH3T3 normal fibroblasts; type: cell-based; conditions: read-out: IC50 NIH3T3 normal mouse fibroblasts
Method in brief: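 NIH3T3 fibroblasts from ATCC, kept in DMEM with 10% FBS at 37 °C, 5% CO2. Seeded at 5 × 10³ cells/well in triplicate and exposed to a range of test compound concentrations for 48 h; DMSO diluted in medium at matching levels set 100% viability. MTT in medium for 4 h, formazan dissolved in 1:1 methanol/DMSO, A560 read minus 670 nm background.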

SCC-9 cells = experiment: Cell cycle progression and cell death, propidium iodide flow cytometry; type: cell-based, human; conditions: 48 h, compared to negative control

Row | SMILES | IC50 ([1]; Homo sapiens, SCC-9, 48 h) | Selectivity index (S.I.) [1] | IC50 ([2]; Mus musculus, NIH3T3, 48 h) | Effect on DNA fragmentation (SCC-9 cells) | Effect on cells in G2/M phases (SCC-9 cells) | Effect on proportion of cells in G0/G1 phase (SCC-9 cells) | IC50 ([1]; MTT, 48 h treatment) | IC50 ([2]; MTT, 48 h treatment)
1 | Cc1ccc([Se]C#CCOC2=CC(=O)c3ccccc3C2=O)cc1 [Compound 9b, 2-((3-(p-Tolylselanyl)prop-2-yn-1-yl)oxy)naphthalene-1,4-dione] | 17.1 µM | 0.52 | 8.93 µM |  |  |  |  | 
2 | COc1cccc2c1C(=O)c1c(O)c3c(c(O)c1C2=O)C[C@@](O)(C(=O)CO)C[C@@H]3O[C@H]1C[C@H](N)[C@H](O)[C@H](C)O1 [doxorubicin, reference compound] | 2.71 µM | 0.61 | 1.66 µM |  |  |  |  | 
3 | C#CCOC1=C(Sc2ccccc2)C(=O)c2ccccc2C1=O [Compound 11, 2-(Phenylthio)-3-(prop-2-yn-1-yloxy)naphthalene-1,4-dione] | 62.3 µM |  |  |  |  |  |  | 
4 | O=C1C=C(OCC#C[Se]c2ccc3ccccc3c2)C(=O)c2ccccc21 [Compound 9g, 2-((3-(Naphthalen-2-ylselanyl)prop-2-yn-1-yl)oxy)naphthalene-1,4-Dione] | 68.2 µM |  |  |  |  |  |  | 
5 | O=C1C=C(OCC#C[Se]c2ccccc2)C(=O)c2ccccc21 [Compound 9a, 2-((3-(Phenylselanyl)prop-2-yn-1-yl)oxy)naphthalene-1,4-dione] | 31.9 µM | 2.62 | 83.6 µM |  |  |  |  | 
6 | CCCC[Se]C#CCOC1=CC(=O)c2ccccc2C1=O [Compound 9i, 2-((3-(Butylselanyl)prop-2-yn-1-yl)oxy)naphthalene-1,4-dione] | 37.4 µM |  |  |  |  |  |  | 
7 | O=C1C=C(OCC#C[Se]c2ccc(Cl)cc2)C(=O)c2ccccc21 [Compound 9e, 2-((3-((4-Chlorophenyl)selanyl)prop-2-yn-1-yl)oxy)naphthalene-1,4-dione] | 65.4 µM |  |  |  |  |  |  | 
8 | Cc1cc(C)c([Se]C#CCOC2=CC(=O)c3ccccc3C2=O)c(C)c1 [Compound 9h, 2-((3-(Mesitylselanyl)prop-2-yn-1-yl)oxy)naphthalene-1,4-dione] | 49 µM |  |  |  |  |  |  | 
9 | O=C1C=C(OCC#C[Te]c2ccccc2)C(=O)c2ccccc21 [Compound 10a, 2-((3-(Phenyltellanyl)prop-2-yn-1-yl)oxy)naphthalene-1,4-dione] | 1.65 µM | 3.53 | 5.83 µM | increased DNA fragmentation | no apparent alteration in the percentage of cells in the G2/M phases | significantly decreased the proportion of cells in the G0/G1 phase |  | 
10 | O=C1C=C(OCC#C[Se]c2ccc(F)cc2)C(=O)c2ccccc21 [Compound 9d, 2-((3-((4-Fluorophenyl)selanyl)prop-2-yn-1-yl)oxy)naphthalene-1,4-dione] | 23.5 µM | 1.03 | 24.2 µM |  |  |  |  | 
11 | O=C1C=C(OCC#C[Se]c2ccc(C(F)(F)F)cc2)C(=O)c2ccccc21 [Compound 9f, 2-((3-((4-(Trifluoromethyl)phenyl)selanyl)prop-2-yn-1-yl)oxy)naphthalene-1,4-dione] | 31.7 µM | 1.78 | 56.5 µM | increased DNA fragmentation | marked reduction of cells in the G2/M phases | increased numbers of cells in the G0/G1 phase |  | 
12 | Cc1ccc([Te]C#CCOC2=CC(=O)c3ccccc3C2=O)cc1 [Compound 10b, 2-((3-(p-Tolyltellanyl)prop-2-yn-1-yl)oxy)naphthalene-1,4-dione] | 4 µM | 0.57 | 2.27 µM | increased DNA fragmentation | no apparent alteration in the percentage of cells in the G2/M phases | significantly decreased the proportion of cells in the G0/G1 phase |  | 
13 | N.N.O=C([O-])C1(C(=O)[O-])CCC1.[Pt+2] [carboplatin, reference compound] |  | 0.27 |  |  |  |  | 572 µM | 156 µM
14 | O=C1C=C(OCC#C[Te]c2ccc(Cl)cc2)C(=O)c2ccccc21 [Compound 10c, 2-((3-((4-Chlorophenyl)tellanyl)prop-2-yn-1-yl)oxy)naphthalene-1,4-dione] | 2.89 µM | 1.70 | 4.9 µM | increased DNA fragmentation | marked reduction of cells in the G2/M phases |  |  | 
15 | COc1ccc([Se]C#CCOC2=CC(=O)c3ccccc3C2=O)cc1 [Compound 9c, 2-((3-((4-Methoxyphenyl)selanyl)prop-2-yn-1-yl)oxy)naphthalene-1,4-dione] | 24.8 µM | 1.10 | 27.2 µM |  |  | increased numbers of cells in the G0/G1 phase |  | 
